According to PMC8109618 (Bioorganic & medicinal chemistry, 2020):

Assays:
hFXIa [1] = target: T1, hFXIa (Homo sapiens, UniProt P03951); test: Direct inhibition of hFXIa, chromogenic substrate; assay type: biochemical; settings: for selectivity for hFXIa over FXa and trypsin: based on inhibition at >200 μM
FXa = FXa (Homo sapiens, UniProt P00742); test: Direct inhibition of FXa, chromogenic substrate; assay type: biochemical; settings: not shown
How it was run: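 Human plasma FXa was held as stock in 20 mM Tris-HCl, pH 7.4, 100 mM NaCl, 2.5 mM CaCl2, 0.1% PEG8000, 0.02% Tween80. […] Percent inhibition came from the ratio of proteolytic activity with versus without test compound.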

trypsin = target: T2, trypsin (Bos taurus, UniProt P00760); test: Direct inhibition of trypsin, chromogenic substrate; assay type: biochemical, bovine; settings: not shown
T2 sequence (P00760 24-246): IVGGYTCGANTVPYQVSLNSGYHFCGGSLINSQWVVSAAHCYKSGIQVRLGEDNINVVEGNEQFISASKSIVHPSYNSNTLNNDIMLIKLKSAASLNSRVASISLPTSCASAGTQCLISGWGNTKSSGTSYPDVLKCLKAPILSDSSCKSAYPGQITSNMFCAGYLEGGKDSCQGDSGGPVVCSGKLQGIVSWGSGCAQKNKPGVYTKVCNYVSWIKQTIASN
How it was run: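 Bovine trypsin was held as stock in 50 mM Tris-HCl, pH 7.4, 150 mM NaCl, 0.1% PEG8000, 0.02% Tween80. The assay used 2.5 ng/ml enzyme with 80 μM S-2222 (in-well) at 37 °C, pH 7.4. Percent inhibition was calculated from the ratio of activity with versus without test compound.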

hFXIa–DEGR = hFXIa–DEGR (Homo sapiens, UniProt P03951); test: Fluorescence titration of active site dansylated hFXIa; assay type: binding
hFXIa [2] = target: T1, hFXIa; assay type: biochemical
How it was run: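 Human plasma FXIa. The initial rate of S-2366 ([…]) hydrolysis was taken from the linear A405 rise, with under 10% substrate consumed. S-2366 was varied from 0.03 to 2 mM at a fixed test compound concentration. Buffer was 50 mM Tris-HCl pH 7.4 with 150 mM NaCl, 0.1% PEG8000 and 0.02% Tween80, at 37 °C. KM and VMAX came from a nonlinear hyperbolic Michaelis–Menten fit.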

hFXIa [3] = target: T1, hFXIa; test: Analytical ultracentrifugation of hFXIa–inhibitor complex; settings: 100 μM inhibitor, 20 °C; dimeric form, same as hFXIa alone

T1 sequence (P03951 388-625 limits assumed): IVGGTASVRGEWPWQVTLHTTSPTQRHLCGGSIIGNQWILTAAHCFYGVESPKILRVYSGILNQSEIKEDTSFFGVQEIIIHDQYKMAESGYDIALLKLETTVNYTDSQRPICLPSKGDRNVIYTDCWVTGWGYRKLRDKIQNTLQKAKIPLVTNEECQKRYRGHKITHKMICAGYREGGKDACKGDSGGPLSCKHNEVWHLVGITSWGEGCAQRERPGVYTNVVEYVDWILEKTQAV
T1 sequence (P03951 19-387 partner limits assumed): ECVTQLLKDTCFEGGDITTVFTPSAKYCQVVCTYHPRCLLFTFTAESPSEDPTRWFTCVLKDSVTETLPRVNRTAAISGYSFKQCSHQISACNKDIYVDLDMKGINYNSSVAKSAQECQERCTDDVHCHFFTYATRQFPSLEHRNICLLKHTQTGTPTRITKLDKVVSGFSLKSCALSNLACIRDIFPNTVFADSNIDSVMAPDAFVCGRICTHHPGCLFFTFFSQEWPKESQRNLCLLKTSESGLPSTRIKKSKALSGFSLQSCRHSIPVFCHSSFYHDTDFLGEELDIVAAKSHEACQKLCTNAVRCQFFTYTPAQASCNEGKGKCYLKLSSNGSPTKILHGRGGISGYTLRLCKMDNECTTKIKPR
Sequence of hFXIa–DEGR (P03951 388-625 limits assumed): as the sequence (P03951 388-625 limits assumed) above
Sequence of hFXIa–DEGR (P03951 19-387 partner limits assumed): as the sequence (P03951 19-387 partner limits assumed) above
Sequence of FXa (P00742 235-488 limits assumed): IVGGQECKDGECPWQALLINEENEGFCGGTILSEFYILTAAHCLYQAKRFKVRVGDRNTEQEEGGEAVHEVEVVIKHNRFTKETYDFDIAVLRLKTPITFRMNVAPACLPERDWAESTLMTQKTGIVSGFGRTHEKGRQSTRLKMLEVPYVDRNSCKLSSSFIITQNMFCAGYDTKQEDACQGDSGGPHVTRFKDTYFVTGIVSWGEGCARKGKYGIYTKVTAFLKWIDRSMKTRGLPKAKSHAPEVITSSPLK
Sequence of FXa (P00742 41-179 partner limits assumed): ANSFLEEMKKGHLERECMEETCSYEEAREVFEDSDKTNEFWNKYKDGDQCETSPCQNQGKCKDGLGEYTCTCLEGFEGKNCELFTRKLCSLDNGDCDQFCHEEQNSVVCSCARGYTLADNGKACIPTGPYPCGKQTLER

Structure (SMILES)	selectivity for hFXIa over FXa and trypsin (hFXIa [1]) [fold]	concentration at which FXa is inhibited (FXa) [µM]	concentration at which trypsin is inhibited (trypsin) [µM]	also measured
O=c1c2ccccc2nc(-c2ccc(OS(=O)(=O)[O-])cc2)n1CCCCCCCCCCn1c(-c2ccc(OS(=O)(=O)[O-])cc2)nc2ccccc2c1=O.[Na+].[Na+] [Inhibitor 20S]	> 25	> 200	> 200	
O=c1c2ccccc2nc(-c2ccc(OS(=O)(=O)[O-])cc2)n1CCCCCCCCCCCn1c(-c2ccc(OS(=O)(=O)[O-])cc2)nc2ccccc2c1=O.[Na+].[Na+] [Inhibitor 21S]	> 25	> 200	> 200	
O=c1[nH]c(-c2ccc(OS(=O)(=O)[O-])cc2)nc2ccccc12.[Na+] [Inhibitor 2S]				fold higher KD than the next compound (hFXIa–DEGR; 2S vs 18S, 18S vs 19S): ~ 3.2 fold
O=c1c2ccccc2nc(-c2ccc(OS(=O)(=O)[O-])cc2)n1CCCCCCCCCn1c(-c2ccc(OS(=O)(=O)[O-])cc2)nc2ccccc2c1=O.[Na+].[Na+] [Inhibitor 19S]				n (Hill coefficient) (hFXIa–DEGR; 250 nM FXIa–DEGR, pH 7.4, 37 °C): 5.0±0.4; mechanism of inhibition (hFXIa [2]; KM invariant, VMAX decreased): non-competitive; VMAX (hFXIa [2]; at 120 μM inhibitor, pH 7.4, 37 °C): 9.7±0.37 mAU/min; sedimentation coefficient s of hFXIa–inhibitor complex (hFXIa [3]): 6.6 S
O=c1c2ccccc2nc(-c2ccc(OS(=O)(=O)[O-])cc2)n1CCCCCn1c(-c2ccc(OS(=O)(=O)[O-])cc2)nc2ccccc2c1=O.[Na+].[Na+] [Inhibitor 11S]				increase in potency as compared to the monomeric fragment (hFXIa [1]; IC50 ratio vs monomer 2S): ~ 7 fold
